Experimental data from different studies.
Each line is one published result; the experiments were not run side by side.
PDE1C: Dual specificity calcium/calmodulin-dependent 3',5'-cyclic nucleotide phosphodiesterase 1C (PDE1C, Homo sapiens, UniProt Q14123)
DDR2: Discoidin domain-containing receptor 2 (DDR2, Homo sapiens, UniProt Q16832)
SLC6A3: Sodium-dependent dopamine transporter (SLC6A3, Homo sapiens, UniProt Q01959)
TLR8: Toll-like receptor 8 (TLR8, Homo sapiens, UniProt Q9NR97)
PTPN22: Tyrosine-protein phosphatase non-receptor type 22 (PTPN22, Homo sapiens, UniProt Q9Y2R2)
ACLY: ATP-citrate synthase (ACLY, Homo sapiens, UniProt P53396)
PRMT1: Protein arginine N-methyltransferase 1 (PRMT1, Homo sapiens, UniProt Q99873)
CHEK1: Serine/threonine-protein kinase Chk1 (CHEK1, Homo sapiens, UniProt O14757)

With CSc1ccc(/C=C2/C(C)=C(CC(=O)O)c3cc(F)ccc32)cc1 the IC50 was greater than 100 µM (PDE1C; enzyme activity, inhibitor).
With Cc1cnc(-c2ccc(-c3ccc(NC(=O)Nc4c(F)cc(F)cc4F)cc3F)c3c2C(=O)NC3)[nH]1 the IC50 was 0.001 µM (DDR2; enzyme activity, inhibitor).
c1ccc(CCC2CCN(CCCn3nnnc3C(c3ccccc3)c3ccccc3)CC2)cc1 has an IC50 of 0.726 µM (SLC6A3; transporter uptake, inhibitor).
With Cc1cccc(-c2ccnc3c(C(=O)O)cnn23)c1 the IC50 was greater than 20 µM (TLR8; reporter gene).
CCOc1ccc2c(-c3cc(C)nc(Nc4cc(OC)cc(C(F)(F)F)c4)n3)cnn2n1 has an IC50 of greater than 10 µM (Dual specificity protein kinase CLK4 (CLK4, Homo sapiens, UniProt Q9HAZ1); enzyme activity, inhibitor).
For CC(C)N(C(=S)SSC(=S)N(C(C)C)C(C)C)C(C)C, the IC50 was 7 µM (PTPN22; enzyme activity, inhibitor, fluorescence; pH 6.5).
For COc1ccc(-c2ccccc2)cc1NS(=O)(=O)c1cc(Cl)cc(Cl)c1O, the IC50 was 0.46 µM (ACLY; enzyme activity, inhibitor).
N=C(N)c1ccc(-c2ccc(-c3ccc(C(=N)N)nc3)o2)cc1 gave an IC50 of 9.5 µM (PRMT1; enzyme activity, inhibitor).
For CNC(=O)c1cc2c(Oc3ccc(NC(=O)C4(C(=O)Nc5ccc(F)cc5)CC4)cc3)ccnc2cc1OC, the IC50 was 0.041 µM (DDR2; enzyme activity, inhibitor, radiometric).
For Cc1ccc(NC(=O)c2ccc(C)c(C(F)(F)F)c2)cc1C#Cc1nn(C2CCC(O)CC2)c2ncnc(N)c12 (stereo not drawn), the IC50 was 0.065 µM (DDR2; enzyme activity, inhibitor, radiometric).
With Fc1ccc(C(c2ccc(F)cc2)c2nnnn2CCCCN2CCC(Cc3ccc(Cl)c(Cl)c3)CC2)cc1 the IC50 was 0.608 µM (SLC6A3; transporter uptake, inhibitor).
CN(CCOc1ccc(CC2SC(=O)NC2=O)cc1)c1ccccn1 (stereo not drawn) has an IC50 of 1.7 µM (Pantothenate kinase 3 (PANK3, Homo sapiens, UniProt Q9H999); enzyme activity, inhibitor, ATP luminescence).
C=C1CC[C@@H]([C@H](C)CC(=O)/C=C(\C)C(=O)O)[C@@]12CCC1=C2CC[C@H]2C(C)(C)C(=O)CC[C@]12C gave an IC50 of greater than 20 µM (ACLY; enzyme activity, inhibitor).
With O=S(=O)(O)OC[C@H]1O[C@@](COS(=O)(=O)O)(O[C@H]2O[C@H](COS(=O)(=O)O)[C@@H](OS(=O)(=O)O)[C@H](OS(=O)(=O)O)[C@H]2OS(=O)(=O)O)[C@@H](OS(=O)(=O)O)[C@@H]1OS(=O)(=O)O the IC50 was greater than 4000 µM (Coagulation factor XI (F11, Homo sapiens, UniProt P03951); enzyme activity, inhibitor, absorbance; pH 7.4).
The IC50 of O=C1CSC(=S)N1NC(=S)SSC(=S)NN1C(=O)CSC1=S is reported as 3 µM (PTPN22; enzyme activity, inhibitor, fluorescence; pH 6.5).
For COc1cc(-c2ccc(-c3[nH]nc4c3Cc3cc(CNC5CCC(O)CC5)ccc3-4)cc2)ccc1O (stereo not drawn), the IC50 was 0.0594 µM (CHEK1; enzyme activity, inhibitor).
The IC50 of Cc1cc(Nc2cc(CN3CCOCC3)c3nc(C)c(Cc4ccc(Cl)cc4F)n3n2)n[nH]1 is reported as 0.032 µM (Fibroblast growth factor receptor 2 (FGFR2, Homo sapiens, UniProt P21802); enzyme activity, inhibitor, TR-FRET).
With COc1ccc2c(Oc3ccc4c(C(=O)Nc5ccccc5N)cccc4c3)ccnc2c1 the IC50 was greater than 0.5 µM (Ephrin type-B receptor 4 (EPHB4, Homo sapiens, UniProt P54760); enzyme activity, inhibitor).
CN1C(=O)c2c(nn(Cc3ccc(-c4cccc(F)n4)cc3)c2Nc2ccccc2)N2C1=N[C@@H]1CCC[C@@H]12 has an IC50 of 5.3e-05 µM (PDE1C; enzyme activity, inhibitor, radiometric).
For C#CCNC(=N)NCCCSC[C@H]1O[C@@H](n2cnc3c(NCCCc4ccccc4)ncnc32)[C@H](O)[C@@H]1O, the IC50 was 2.09 µM (PRMT1; enzyme activity, inhibitor, fluorescence).
With Clc1ccc(C(c2ccccc2)c2nnnn2CCCCN2CCC(Cc3ccc(Cl)c(Cl)c3)CC2)cc1 (stereo not drawn) the IC50 was 0.55 µM (SLC6A3; transporter uptake, inhibitor).
OC[C@H]1O[C@@H](n2cnc3c(NCCCc4ccccc4)ncnc32)[C@H](O)[C@@H]1O has an IC50 of greater than 100 µM (PRMT1; enzyme activity, inhibitor, fluorescence).
With Clc1ccc(C(c2ccccc2)c2nnnn2CCCN2CCC(Cc3ccccc3)CC2)cc1 (stereo not drawn) the IC50 was 0.226 µM (SLC6A3; transporter uptake, inhibitor).
CCN(CC)C(=O)c1cnn2c(-c3cccc(C(F)(F)F)c3)ccnc12 has an IC50 of greater than 20 µM (TLR8; reporter gene).
For CCN(CC)C(=O)CC(c1ccc2c(c1)OCO2)c1c(O)cc(OC)cc1OC (stereo not drawn), the IC50 was greater than 50 µM (Nuclear receptor ROR-gamma (Mus musculus, UniProt P51450); reporter gene).
The IC50 of COC(=O)Cc1ccc2c(c1)NC(=O)c1cc(C)c(-c3cccc(NC(C)=O)c3)cc1N2 is reported as greater than 10 µM (CHEK1; enzyme activity, inhibitor).
CCCC[C@H](NC(=O)C1CN(C)C1)c1ncc(-c2cc3ccccc3nc2OC)[nH]1 has an IC50 of greater than 30 µM (Histone deacetylase 5 (HDAC5, Homo sapiens, UniProt Q9UQL6); enzyme activity, inhibitor).
Cc1cc(-c2ccnc3cc(Cl)ccc23)ccc1O has an IC50 of 0.001 µM (TLR8; reporter gene, antagonist).
The IC50 of COc1ccc2c(c1)C(CC(=O)Nc1cccnc1)=C(C)/C2=C/c1cc(OC)c(OC)c(OC)c1 is reported as 0.3 µM (cAMP and cAMP-inhibited cGMP 3',5'-cyclic phosphodiesterase 10A (PDE10A, Homo sapiens, UniProt Q9Y233); enzyme activity, inhibitor, FP).
With Clc1ccc(C(c2ccccc2)c2nnnn2CCCCN2CCN(CC=Cc3ccccc3)CC2)cc1 (stereo not drawn) the IC50 was 0.412 µM (SLC6A3; transporter uptake, inhibitor).
With COc1cc(-c2ccc3c(c2)Nc2ccc(CC(=O)NC(CO)c4ccccc4)cc2NC3=O)ccc1[N+](=O)[O-] (stereo not drawn) the IC50 was 0.0269 µM (CHEK1; enzyme activity, inhibitor).
N=C(NCCCO)NCCCSC[C@H]1O[C@@H](n2cnc3c(NCCCc4ccccc4)ncnc32)[C@H](O)[C@@H]1O has an IC50 of 4.9 µM (PRMT1; enzyme activity, inhibitor, fluorescence).
For O=C(N[C@@H]1CC[C@@H](c2cccc(F)c2F)CN(CC(F)(F)F)C1=O)N1CCC(n2c(=O)[nH]c3ncccc32)CC1, the IC50 was 42.4 µM (ATP-binding cassette sub-family C member 4 (ABCC4, Homo sapiens, UniProt O15439); transporter uptake, inhibitor; HEK293; cell membranes).
COC(=O)C1CCCN1C(=O)c1ccc2c(c1)NC(=O)c1ccc(-c3ccc(O)c(OC)c3)cc1N2 (stereo not drawn) has an IC50 of 0.128 µM (CHEK1; enzyme activity, inhibitor).
The IC50 of Fc1ccc(C(c2ccc(F)cc2)c2nnnn2CCCCN2CCN(Cc3ccccc3)CC2)cc1 is reported as 0.144 µM (SLC6A3; transporter uptake, inhibitor).
The IC50 of COc1cccc(CN(C(=O)CC(C)(C)C)[C@H]2C[C@@H](C(=O)N3CCNCC3)N(Cc3ccc4c(c3)OCO4)C2)c1 is reported as 1.5 µM (Protein smoothened (SMO, Homo sapiens, UniProt Q99835); reporter gene, inhibitor, luciferase).
The IC50 of C/C(=N\O)c1ccc(-c2ccc(O)c(C)c2)c(Cl)c1O is reported as 11.1 µM (Solute carrier family 2, facilitated glucose transporter member 1 (SLC2A1, Homo sapiens, UniProt P11166); transporter uptake, inhibitor, radiometric).
With COC(=O)Cc1ccc2c(c1)NC(=O)c1ccc(-c3cccc4ccccc34)cc1N2 the IC50 was greater than 10 µM (CHEK1; enzyme activity, inhibitor).
The IC50 of Fc1ccc(C(c2ccc(F)cc2)c2nnnn2CCCCN2CCC(c3ccccc3)CC2)cc1 is reported as 0.0557 µM (SLC6A3; transporter uptake, inhibitor).
The IC50 of COC(=O)Cc1ccc2c(c1)NC(=O)c1ccc(-c3cn(C)cn3)cc1N2 is reported as 7.81 µM (CHEK1; enzyme activity, inhibitor).
For CCn1ncc2c1-c1cnc(N)c(c1)O[C@H](C)c1cc(F)ccc1-c1nn(C)nc1C2, the IC50 was 0.077 µM (Activated CDC42 kinase 1 (TNK2, Homo sapiens, UniProt Q07912); enzyme activity, inhibitor, radiometric).
COc1cc(-c2ccc3c(c2)Nc2ccc(NC(=O)c4cc[nH]n4)cc2NC3=O)ccc1[N+](=O)[O-] gave an IC50 of 0.00906 µM (CHEK1; enzyme activity, inhibitor).
The IC50 of Clc1ccc(C(c2ccccc2)c2nnnn2CCCCN2CCC(CCCc3ccccc3)CC2)cc1 (stereo not drawn) is reported as 0.331 µM (SLC6A3; transporter uptake, inhibitor).
For OC1CCC(NCc2ccc3c(c2)Cc2c-3n[nH]c2-c2ccc[nH]2)CC1 (stereo not drawn), the IC50 was 1.66 µM (CHEK1; enzyme activity, inhibitor).
COc1ccc(S(=O)(=O)ON=C2C=C(C)C(=O)C(C)=C2)cc1 has an IC50 of 33.9 µM (Histone acetyltransferase KAT2A (KAT2A, Homo sapiens, UniProt Q92830); enzyme activity, inhibitor, radiometric).
